Source: ChEMBL document CHEMBL3120098, “Structure-activity relationship (SAR) optimization of 6-(indol-2-yl)pyridine-3-sulfonamides: identification of potent, selective, and orally bioavailable small molecules targeting hepatitis C (HCV) NS4B” (J Med Chem, 2014)
Values belong to the molecule of their own block, whether it stands above or below them.

Tests used:
[1] = Terminal half life in cynomolgus monkey at 2.5 mg/kg, iv; type: ADME, organism-based, Macaca fascicularis; set-up: dose 2.5 mg/kg, route intravenous; conditions: in vivo, read-out: beta t1/2 (converted)
Rattus norvegicus [2] = organism: Rattus norvegicus; test: Drug metabolism in bile duct cannulated rat assessed as 6-(3-cyano-6-ethyl-5-fluoro-1-(pyrimidin-2-yl)-1H-indol-2-yl)pyridine-3-sulfonamide level in plasma; type: ADME, organism-based
[3] = Terminal half life in Sprague-Dawley rat at 6 mg/kg, iv; type: ADME, organism-based; set-up: dose 6 mg/kg, route intravenous; conditions: in vivo, read-out: beta t1/2 (converted)
[4] = Volume of distribution at steady state in cynomolgus monkey at 2.5 mg/kg, iv and 5 mg/kg, po; type: ADME, organism-based, Macaca fascicularis; conditions: in vivo, read-out: Vdss
[5] = tested on: Pregnane X receptor (Homo sapiens); test: Activation of PXR (unknown origin) at 10 uM by reporter gene assay
[6] = Clearance in cynomolgus monkey at 2.5 mg/kg, iv; type: ADME, organism-based, Macaca fascicularis; set-up: dose 2.5 mg/kg, route intravenous; conditions: in vivo
[7] = Cmax in cynomolgus monkey at 5 mg/kg, po; type: ADME, organism-based, Macaca fascicularis; set-up: dose 5 mg/kg, route oral; conditions: in vivo
Rattus norvegicus [8] = organism: Rattus norvegicus; test: Drug metabolism in bile duct cannulated rat assessed as 6-(3-cyano-5-fluoro-6-(1-hydroxyethyl)-1-(pyrimidin-2-yl)-1H-indol-2-yl)pyridine-3-sulfonamide level in plasma; type: ADME, organism-based
Hepatocyte [9] = test: Induction of CYP3A4 mRNA expression in human hepatocytes at 3 uM relative to rifampicin; type: ADME, cell-based
Outline: (§1)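 Cryopreserved cultured human hepatocytes incubated 3 days with compound at several concentrations; CYP3A4 enzyme activity and mRNA expression measured, expressed as percent induction relative to rifampicin.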

[10] = Volume of distribution at steady state in Sprague-Dawley rat at 6 mg/kg, iv and 10 mg/kg, po; type: ADME, organism-based; conditions: in vivo, read-out: Vdss
[11] = Ratio of EC50 for HCV1b Con1 to plasma concentration in cynomolgus monkey at 5 mg/kg, po after 8 hrs
[12] = AUC (0 to infinity) in Sprague-Dawley rat at 10 mg/kg, po; type: ADME, organism-based; set-up: time infinity, dose 10 mg/kg, route oral; conditions: plasma
[13] = Clearance in Sprague-Dawley rat at 6 mg/kg, iv; type: ADME, organism-based; set-up: dose 6 mg/kg, route intravenous; conditions: in vivo
[14] = (§2) Oral bioavailability in beagle dog at 5 mg/kg; type: ADME, organism-based, Canis lupus familiaris; conditions: beagle, in vivo
Cytochrome P450 3A4 [15] = biological target: T1, Cytochrome P450 3A4 (Homo sapiens, UniProt P08684); test: Induction of CYP3A4 activity in human hepatocytes at 5 uM relative to rifampicin; type: ADME, cell-based, Hepatocyte; outline: as §1
[16] = Ratio of EC50 for HCV1b Con1 to plasma concentration in beagle dog at 5 mg/kg, po after 8 hrs
Cytochrome P450 3A4 [17] = biological target: T1, Cytochrome P450 3A4; test: Induction of CYP3A4 activity in human hepatocytes at 3 uM relative to rifampicin; type: ADME, cell-based, Hepatocyte; outline: as §1
[18] = Ratio of drug level in liver to plasma in Sprague-Dawley rat at 10 mg/kg, po after 6 hrs; type: ADME, organism-based; set-up: dose 10 mg/kg, route oral
Outline: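 Male Sprague-Dawley rats, 10 mg/kg PO suspension in 0.4% hydroxypropyl methylcellulose; liver and plasma drug levels measured at 6 h, expressed as liver/plasma ratio.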

[19] = Oral bioavailability in cynomolgus monkey at 5 mg/kg; type: ADME, organism-based, Macaca fascicularis; conditions: in vivo
[20] = Oral bioavailability in Sprague-Dawley rat at 10 mg/kg; type: ADME, organism-based; conditions: in vivo
Canis familiaris [21] = organism: Canis familiaris; test: Drug metabolism in bile duct cannulated dog assessed as GSH adduct formation; type: ADME, organism-based, Canis lupus familiaris; conditions: in vivo
Cytochrome P450 2C9 = Cytochrome P450 2C9 (Homo sapiens, UniProt P11712); test: Inhibition of CYP2C9 in human liver microsomes; type: ADME
[22] = Cmax in beagle dog at 5 mg/kg, po; type: ADME, organism-based, Canis lupus familiaris; set-up: dose 5 mg/kg, route oral; conditions: in vivo
[23] = Ratio of EC50 for HCV1b Con1 to plasma concentration in Sprague-Dawley rat at 10 mg/kg, po after 6 hrs
Hepatitis C virus [24] = test: Antiviral activity against HCV1a H77S assessed as inhibition of viral replication; type: functional, organism-based, Hepacivirus hominis; conditions: genotype 1a H77S
Hepatitis C virus [25] = test: Antiviral activity against HCV1b Con1 infected in human HuH7 cells assessed as inhibition of viral RNA replication by RT-PCR analysis; type: functional, organism-based, Hepacivirus hominis; conditions: isolate Con1, Huh-7
[26] = AUC (0 to infinity) in cynomolgus monkey at 5 mg/kg, po; type: ADME, organism-based, Macaca fascicularis; set-up: time infinity, dose 5 mg/kg, route oral; conditions: plasma
Rattus norvegicus [27] = organism: Rattus norvegicus; test: Drug metabolism in bile duct cannulated rat assessed as 6-(3-cyano-5-fluoro-6-(1-hydroxyethyl)-1-(pyrimidin-2-yl)-1H-indol-2-yl)-N-((S)-1,1,1-trifluoropropan-2-yl)pyridine-3-sulfonamide level in plasma; type: ADME, organism-based
[28] = AUC (0 to 6 hrs) in Sprague-Dawley rat at 10 mg/kg, po; type: ADME, organism-based; set-up: time < 6 hr, dose 10 mg/kg, route oral; conditions: plasma
Rhesus monkey = test: Drug metabolism in bile duct cannulated monkey assessed as GSH adduct formation; type: ADME, organism-based, Macaca mulatta; conditions: in vivo
[29] = Toxicity in human HuH7 cells assessed as effect on GAPDH mRNA level; type: cell-based, Huh-7
Outline: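 Run in parallel with replicon assay in Con1 replicon Huh-7 cells (0.5% DMSO, 37 °C); endogenous GAPDH mRNA quantified by TaqMan RT-PCR; highest concentration tested 10000 nM.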

[30] = Clearance in beagle dog at 2.5 mg/kg, iv; type: ADME, organism-based, Canis lupus familiaris; set-up: dose 2.5 mg/kg, route intravenous; conditions: in vivo
[31] = (§3) AUC (0 to infinity) in beagle dog at 5 mg/kg, po; type: ADME, organism-based, Canis lupus familiaris, Plasma; set-up: dose 5 mg/kg, route oral, time infinity; conditions: beagle, plasma
[32] = Terminal half life in beagle dog at 2.5 mg/kg, iv; type: ADME, organism-based, Canis lupus familiaris; set-up: dose 2.5 mg/kg, route intravenous; conditions: in vivo, read-out: beta t1/2 (converted)
[33] = Cmax in Sprague-Dawley rat at 10 mg/kg, po; type: ADME, organism-based; set-up: dose 10 mg/kg, route oral; conditions: in vivo
[34] = Volume of distribution at steady state in beagle dog at 2.5 mg/kg, iv and 5 mg/kg, po; type: ADME, organism-based, Canis lupus familiaris; conditions: in vivo, read-out: Vdss
Rattus norvegicus [35] = test: Toxicity in rat up to 2000 mg/kg/day; type: organism-based; conditions: in vivo
Outline: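 Non-GLP 14-day rat safety study with daily dosing up to 2000 mg/kg/day.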

Hepatocyte [36] = test: Induction of CYP3A4 mRNA expression in human hepatocytes at 5 uM relative to rifampicin; type: ADME, cell-based; outline: as §1
[37] = Ratio of EC50 for HCV1b Con1 to plasma concentration in Sprague-Dawley rat at 10 mg/kg, po after 8 hrs
Cytochrome P450 3A4 [38] = biological target: T1, Cytochrome P450 3A4; test: Inhibition of CYP3A4 in human liver microsomes; type: ADME
Cytochrome P450 2D6 = Cytochrome P450 2D6 (Homo sapiens, UniProt P10635); test: Inhibition of CYP2D6 in human liver microsomes; type: ADME
Rattus norvegicus [39] = test: Drug metabolism in bile duct cannulated rat assessed as 6-(3-cyano-1-cyclobutyl-6-(difluoromethoxy)-5-fluoro-1H-indol-2-yl)pyridine-3-sulfonamide formation in plasma at 5 mg/kg; type: ADME, organism-based; set-up: dose 5 mg/kg; conditions: in vivo
Canis familiaris [40] = test: as §2; type: ADME, organism-based, Canis lupus familiaris; conditions: in vivo
Canis familiaris [41] = test: as §3; type: ADME, organism-based, Canis lupus familiaris, Plasma; set-up: dose 5 mg/kg, route oral, time infinity; conditions: in vivo

T1 sequence (P08684 whole entry): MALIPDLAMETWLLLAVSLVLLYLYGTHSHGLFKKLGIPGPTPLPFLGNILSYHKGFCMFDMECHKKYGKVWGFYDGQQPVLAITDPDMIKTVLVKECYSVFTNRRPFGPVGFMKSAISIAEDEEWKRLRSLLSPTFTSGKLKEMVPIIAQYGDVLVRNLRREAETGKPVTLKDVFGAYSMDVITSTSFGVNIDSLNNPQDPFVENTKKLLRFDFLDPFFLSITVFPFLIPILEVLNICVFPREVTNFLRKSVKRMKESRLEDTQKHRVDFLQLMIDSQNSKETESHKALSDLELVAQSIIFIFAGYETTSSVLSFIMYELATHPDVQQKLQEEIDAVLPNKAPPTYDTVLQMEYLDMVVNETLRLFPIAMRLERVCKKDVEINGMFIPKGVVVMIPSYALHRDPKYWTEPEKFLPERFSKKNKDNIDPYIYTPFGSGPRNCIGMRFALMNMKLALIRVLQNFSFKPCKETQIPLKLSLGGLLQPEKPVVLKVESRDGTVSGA
Cytochrome P450 2D6, sequence (P10635 whole entry): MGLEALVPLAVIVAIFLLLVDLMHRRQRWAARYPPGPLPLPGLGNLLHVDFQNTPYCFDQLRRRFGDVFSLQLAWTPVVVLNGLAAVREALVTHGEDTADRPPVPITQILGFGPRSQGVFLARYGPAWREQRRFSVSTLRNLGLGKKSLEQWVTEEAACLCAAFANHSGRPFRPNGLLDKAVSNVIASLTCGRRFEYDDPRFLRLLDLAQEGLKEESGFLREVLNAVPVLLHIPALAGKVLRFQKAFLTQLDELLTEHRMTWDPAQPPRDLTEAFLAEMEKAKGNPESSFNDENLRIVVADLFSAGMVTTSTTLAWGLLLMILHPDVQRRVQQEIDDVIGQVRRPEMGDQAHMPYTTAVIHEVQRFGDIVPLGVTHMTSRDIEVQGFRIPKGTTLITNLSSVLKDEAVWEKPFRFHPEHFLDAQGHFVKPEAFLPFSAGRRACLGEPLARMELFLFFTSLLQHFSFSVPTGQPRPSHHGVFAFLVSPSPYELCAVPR
Cytochrome P450 2C9, sequence (P11712 whole entry): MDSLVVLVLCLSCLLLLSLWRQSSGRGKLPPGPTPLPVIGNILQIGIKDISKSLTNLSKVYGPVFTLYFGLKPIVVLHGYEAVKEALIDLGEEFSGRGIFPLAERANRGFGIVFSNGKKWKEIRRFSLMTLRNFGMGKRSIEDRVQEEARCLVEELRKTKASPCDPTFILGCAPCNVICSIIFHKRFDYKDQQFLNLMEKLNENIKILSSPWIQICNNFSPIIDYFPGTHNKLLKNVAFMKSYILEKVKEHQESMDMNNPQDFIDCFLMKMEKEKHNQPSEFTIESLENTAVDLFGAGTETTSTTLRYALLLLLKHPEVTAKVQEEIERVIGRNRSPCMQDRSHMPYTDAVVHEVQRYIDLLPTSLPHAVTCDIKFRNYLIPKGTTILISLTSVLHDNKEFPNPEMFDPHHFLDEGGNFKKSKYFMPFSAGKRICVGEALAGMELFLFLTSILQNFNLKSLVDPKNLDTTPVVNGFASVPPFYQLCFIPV

SMILES: CCc1cc2c(cc1F)c(C#N)c(-c1ccc(S(=O)(=O)N[C@@H](C)C(F)(F)F)cn1)n2-c1ncccn1
half-life [1]: 8 h
Drug metabolism (Rattus norvegicus [2]): Active
half-life [3]: 7.5 h
Vd [4]: 3.8 L/kg
Activity [5]: 37%
clearance [6]: 11 mL/min/kg
Cmax [7]: 540 nM
Drug metabolism (Rattus norvegicus [8]): Active
Activity (Hepatocyte [9]): 9.8%
Vd [10]: 3.9 L/kg
Ratio [11]: 50
AUC(0-inf) [12]: 20 µM·h
clearance [13]: 10.1 mL/min/kg
bioavailability [14]: 78%
Activity (Cytochrome P450 3A4 [15]): 9%
Ratio [16]: 460
Activity (Cytochrome P450 3A4 [17]): 6%
Kp at 6 h [18]: 25
bioavailability [19]: 18%
bioavailability [20]: 62%
Drug metabolism (Canis familiaris [21]): Not Active
IC50 (Cytochrome P450 2C9): > 10 µM
Cmax [22]: 4000 nM
Ratio [23]: 342
EC50 (Hepatitis C virus [24]): 0.007 µM
EC50 (Hepatitis C virus [25]): 0.002 µM
AUC(0-inf) [26]: 3.1 µM·h
Drug metabolism (Rattus norvegicus [27]): Active
AUC(0-t) at 6 h [28]: 8.16 µM·h
Drug metabolism (Rhesus monkey): Not Active
IC50 [29]: > 10 µM
clearance [30]: 4.6 mL/min/kg
AUC(0-inf) [31]: 29 µM·h
half-life [32]: 8.9 h
Cmax [33]: 2400 nM
Vd [34]: 2.1 L/kg
Activity (Rattus norvegicus [35]): Non-toxic
Activity (Hepatocyte [36]): 15.4%
Ratio [37]: 325
IC50 (Cytochrome P450 3A4 [38]): > 10 µM
IC50 (Cytochrome P450 2D6): > 10 µM

half-life [1]: 22 h
half-life [3]: 11 h
clearance [6]: 2.2 mL/min/kg
Drug metabolism (Rattus norvegicus [39]): Active
AUC(0-inf) [12]: 24.8 µM·h
clearance [13]: 3 mL/min/kg
F (Canis familiaris [40]): 91%
Kp at 6 h [18]: 11.4
bioavailability [19]: 35%
bioavailability [20]: 49%
EC50 (Hepatitis C virus [25]): 0.007 µM
AUC(0-inf) [26]: 24.8 µM·h
AUC(0-t) at 6 h [28]: 13.4 µM·h
AUC (Canis familiaris [41]): 24.79 µM·h
half-life [32]: 149 h
SMILES: C[C@H](NS(=O)(=O)c1ccc(-c2c(C#N)c3cc(F)c(OC(F)F)cc3n2C2CCC2)nc1)C(F)(F)F
Ratio [23]: 277
IC50 [29]: 9.1 µM
